The full list was thinned out, with hits kept by preference.
UPR CHOP act: apoptotic UPR (CHOP) activation; CHO-CHOP luciferase reporter, luminescence; percent of tunicamycin response over DMSO baseline; activation, % at 10 µM; 0.34% of 330,000 active; AID 449763;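 active = at 10 µM dose, activation of 40% or more, normalized to positive control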
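System: CHO CHOP reporter cells. Amount: 500 cells per well. Buffer or medium: F12 medium, 10% FBS. Compound dosing: one dose, 10 µM in 0.5% DMSO. Incubation: 6 h compound exposure at 37 °C after overnight seeding. Technique: Steady-Glo luciferase luminescence. Benchmarks: tunicamycin and DMSO controls.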
Lmaj promast: inhibitors of Leishmania major promastigote growth. Leishmania major promastigotes, resazurin fluorescence viability. inhibition, % at 10 µM. 9% of 200,000 active; in the data active = inhibition above about 50%;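 note: promastigotes grown with compound for 44 hours at 28 °C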
CHOP inh: CHOP inhibition in unfolded protein response. AID 2732. 3.8% of 220,000 active. CHO-K1 CHOP-promoter luciferase, tunicamycin-induced, 15-18 h. inhibition, % at 10 µM;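 active = compounds that reduced the stress-induced luciferase reporter signal by more than about 70% of percent inhibition, limit read from the data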
T cruzi repl: T. cruzi replication inhibition; 1.4% of 300,000 active; T. cruzi beta-gal in NIH3T3, luminescence, 90 h; AID 1885; inhibition, % (no concentration beside the values);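 active = mean inhibition across valid replicates above about 55%, limit read from the data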;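 note: signal also drops with host cell toxicity which is not excluded here; higher percent means less beta-gal luminescence so fewer parasites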
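Test system: β-gal T. cruzi (Tulahuen C4) inside NIH/3T3 cells / Quantity: 5,000 cells/well / Measured by: luminescence from GalScreen with 0.05% NP40, read after 60 min / Medium: DMEM plus 2% FBS / Measure: parasite load inhibition, % / Reagent: Tulahuen C4 trypomastigotes, 5000/well / Schedule: co-culture of at least 90 h after 3 h attachment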
UPR XBP1 act: adaptive UPR (XBP1) activation; CHO-XBP1 luciferase reporter, IRE1-XBP1 UPR activation, luminescence; percent of tunicamycin response, DMSO as zero; activation, % at 20 µM; 0.33% of 330,000 active; AID 463104;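 active = versus positive control, 20 µM dose yields 30% or more activation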
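Test system: CHO-XBP1 luciferase reporter cells | Buffer or medium: Serum-containing F12 medium, 10% FBS | Schedule: 6 h compound exposure at 37 °C, 5% CO2 | Detection: Steady-Glo luciferase glow luminescence, 10 min after reagent addition | Read-out basis: Activation, % of tunicamycin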
Dynein transport: dynein cargo transport inhibition | 0.47% of 220,000 active | 3617.4 mouse cells, GR-EGFP nuclear translocation imaging; test concentration mostly 20 µM; stimulated with dexamethasone, 1 µM; stronger effect = lower value | AID 1381 | z-score, hits read low;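 active = plate z-score of nuclear minus cytoplasmic receptor signal below a set negative limit, without overly bright fluorescence or cell loss, cut at about -3.5 in these data, passing the limit was not always enough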;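 note: z-score of nuclear minus cytoplasmic ring GR-EGFP intensity difference per well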
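Also added – dexamethasone, 1.0 µM final · Buffer or medium – tet-free, stripped-serum medium · Schedule – induction 48 h, compound 1 h, agonist 30 min · Detection – formaldehyde fixation, Hoechst nuclear stain, 10x automated fluorescence imaging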
CHOP inh conf: confirmation of CHOP induction inhibitors | shares compounds with CHOP inh | CHO-CHOP promoter luciferase reporter, tunicamycin-induced, luminescence | inhibition, % at 10 µM | 45% of 2,100 active | AID 504437;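 active = mean of three repeat readings of reporter signal inhibition above a set limit, cut at about 70% in these data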
Of the large screens only hits and unclear results are named; the others gave an inactive call (follow-up assays come after a bar, where shown).

Brc1ccccc1OCCN1CCOCC1	none (no result: Lmaj promast, CHOP inh, Dynein transport)
O=S(c1ccc2ccccc2c1)c1cnns1 (stereo unspecified)	CHOP inh 105.5 (no result: T cruzi repl) | CHOP inh conf inactive
CCCCCOC(=O)Nc1ccc(S(=O)(=O)Nc2cccc([N+](=O)[O-])c2)cc1	Lmaj promast 61.6, CHOP inh 108.9 | CHOP inh conf inactive
Cc1cc(NC(=O)CSCC(=O)Nc2cc(Cl)ccc2N2CCN(C)CC2)no1	none (no result: Lmaj promast, CHOP inh, T cruzi repl, Dynein transport)
O=C(Cn1c2c(sc1=O)C1c3ccccc3OCC1CS2)Nc1ccc(Cl)c(Cl)c1 (stereo unspecified)	Lmaj promast 96, CHOP inh 99 (no result: UPR CHOP act, UPR XBP1 act) | CHOP inh conf inactive
CN(C)c1ccc(C(CNS(=O)(=O)c2ccc(F)cc2)c2c[nH]c3ccccc23)cc1 (stereo unspecified)	Lmaj promast 78.6, CHOP inh 107.0 | CHOP inh conf inactive
COc1cc(NC(=O)CN2C(=O)CSc3ccc(S(=O)(=O)N4CCCC4)cc32)cc(OC)c1	none (no result: Lmaj promast, CHOP inh, Dynein transport)
COc1ccccc1N1CCN(C(CNS(C)(=O)=O)c2cccnc2)CC1 (stereo unspecified)	none
CC(=O)c1cccc(OCC(O)CNCC2COc3ccccc3O2)c1 (stereo unspecified)	none (no result: Lmaj promast, CHOP inh, Dynein transport)
CCN(CC(=O)NCc1cccs1)C(=O)C(c1ccccc1)c1ccccc1	none (no result: Lmaj promast, CHOP inh, Dynein transport)
Cc1ccccc1NC(=O)CSc1nc(N)c(C#N)c(-c2cccs2)c1C#N	CHOP inh 105.2 | CHOP inh conf inactive
O=S1(=O)C=C(Sc2nnc(-c3ccccc3)o2)c2ccccc21	T cruzi repl 63.2, Dynein transport -4.07 (no result: CHOP inh) | CHOP inh conf 124.6
Cc1ccc(Nc2nc(N)nc(CN3CCN(c4ccccc4)CC3)n2)cc1Cl	CHOP inh 102.5 | CHOP inh conf 74.7
Cc1cc(NC(=O)NC2(C(F)(F)F)Oc3ccc(Cl)cc3O2)no1 (stereo unspecified)	CHOP inh 99 | CHOP inh conf 114
COc1ccc(C(=O)N2CCC(n3nccc3NC(=O)C3CC3)CC2)cc1F	none (no result: Lmaj promast, CHOP inh, Dynein transport)
CN(Cc1ccccc1OCCO)CC1CCCN(CCc2ccc(Cl)cc2)C1 (stereo unspecified)	none (no result: Lmaj promast, CHOP inh, Dynein transport)
O=c1c(Br)c(Br)cnn1-c1ccccc1	Lmaj promast 101, CHOP inh 106, Dynein transport -5.8 (no result: UPR CHOP act, T cruzi repl, UPR XBP1 act) | CHOP inh conf 118
CN1CCc2c(sc(NC(=O)c3cc4cc([N+](=O)[O-])ccc4s3)c2C(N)=O)C1	Lmaj promast 100, CHOP inh 101, T cruzi repl 69 (no result: UPR CHOP act, UPR XBP1 act) | CHOP inh conf 132
CC(C)C[C@H](NC(=O)C1CCN(S(=O)(=O)c2ccccc2)CC1)C(=O)NCc1ccncc1	none (no result: Lmaj promast, CHOP inh, Dynein transport)
CC(=O)Nc1ccc(NC2=C/C(=N/S(=O)(=O)c3cccs3)c3ccccc3C2=O)cc1	Lmaj promast 100, CHOP inh 107, T cruzi repl 56 | CHOP inh conf inactive
O=S(=O)(c1cc(Cl)ccc1Cl)N1CCN(Cc2ccc3c(c2)OCO3)CC1	none
O=C(COC(=O)c1cccc(NC(=O)c2ccco2)c1)c1ccc(Br)cc1	Lmaj promast 98.7, CHOP inh 105.3 | CHOP inh conf inactive
O=C(NC1CCCCC1)C(c1ccc(F)cc1)N(Cc1ccccc1)C(=O)CN1C(=O)c2ccccc2S1(=O)=O (stereo unspecified)	Lmaj promast 58, CHOP inh 109 | CHOP inh conf 80
CCOC(=O)CSC1=NC(=O)/C(=C\c2ccc(OC(C)=O)cc2)S1	CHOP inh 106.4 | CHOP inh conf inactive
COc1ccc(C(C(=O)NC(C)(C)C)N(Cc2cccnc2)C(=O)CCC(=O)Nc2cc(C)on2)cc1 (stereo unspecified)	none (no result: Lmaj promast, CHOP inh, Dynein transport)
COc1ccc2c(c1)c1ncn(CCN3CCCC3)c(=O)c1n2C	CHOP inh 101.2 | CHOP inh conf inactive
NNC(=O)c1cc2c(s1)CCCCCC2	none
NC(=S)N/N=C/c1ncc(C(F)(F)F)cc1Cl	none (no result: Lmaj promast)
CCN=C1NN=C(c2cc(C)n(Cc3ccco3)c2C)CS1	CHOP inh 97 | CHOP inh conf 98
c1cc2c3c(cccc3c1)NC1(CCCCCC1)N2	CHOP inh 107 | CHOP inh conf inactive
COc1ccc(NS(=O)(=O)c2ccc3oc4ccccc4c3c2)cn1	CHOP inh 97 | CHOP inh conf inactive
Cc1cc(C)n(-c2nc(N(c3ccccc3)c3ccccc3)nc(-n3nc(C)cc3C)n2)n1	Lmaj promast 54, CHOP inh 109 | CHOP inh conf 140
Cc1ccc(-n2sc3ccccc3c2=O)cc1	CHOP inh 105.7, T cruzi repl 74.0 | CHOP inh conf inactive
O=C(O)CSc1c(-c2ccccc2)c2cc(Cl)ccc2[nH]c1=O	none
CCn1nc(C)c(CNC(=O)c2ccc(OC3CCN(Cc4ccccn4)CC3)cc2)c1C	none (no result: Lmaj promast, CHOP inh, Dynein transport)
Cc1nn(C)c(C)c1NC(=O)CSc1nc(Cc2ccccc2)nc2c1cnn2-c1ccccc1	none (no result: CHOP inh)
O=C(c1ccccc1F)N(Cc1nc2ccccc2c(=O)[nH]1)C1CCCC1	none
CSCCC1NC2(C(=O)Nc3c(C)cc(Cl)cc32)[C@@H]2C(=O)N(C3CCCC3)C(=O)[C@H]12 (stereo partly specified)	CHOP inh 104.2 | CHOP inh conf inactive
Cn1c(=O)c(C(=O)c2ccc(S(C)(=O)=O)c(Cl)c2Cl)c(O)c2ccccc21	none (no result: Lmaj promast, CHOP inh, Dynein transport)
CC(C)(C)OC(=O)N1CCN(C(=O)c2[nH]cnc2C(=O)Nc2nccs2)CC1	none (no result: Lmaj promast, CHOP inh, T cruzi repl, Dynein transport)
COc1cccc(C2NC(=O)c3ccccc3O2)c1OC (stereo unspecified)	none
Cc1cc2ncn(-c3ncnc4sc5c(c34)CCC(C)C5)c2cc1C (stereo unspecified)	CHOP inh 96.5 | CHOP inh conf inactive
Cc1cc(/C=N/n2cnnc2)c(C)n1-c1ccc(OCc2ccc(Cl)cc2Cl)cc1	Lmaj promast 98, CHOP inh 108 | CHOP inh conf 114
Cc1ccccc1C(=O)NNC(=S)NC(=O)c1ccc(Cl)cc1Cl	CHOP inh 96 | CHOP inh conf inactive
O=C(CCCCCNc1nc(=S)[nH]c2ccccc12)NCCC1=CCCCC1	CHOP inh 100.8 | CHOP inh conf inactive
O=C1c2ccccc2C(=O)c2c1ccc(C(=O)N1CCCCC1)c2NCCO	none

Compound activity: PubChem, several laboratories
